Calls of active or inactive are those of the source. No cut-off for these calls is given here.
Key:
[1] = system: CEM/VLB100; assay: Synergistic antiproliferative activity against human CEM/VLB100 cells assessed as reduction in cell viability at 1:10 test compound to vinblastine after 48 hrs by MTT assay
[2] = target: ATP-dependent translocase ABCB1 (Homo sapiens, UniProt P08183); assay: Inhibition of ABCB1 in human […] cells after 2 hrs by Hoechst dye based flow cytometric analysis; format: cell-based
Sequence of ATP-dependent translocase ABCB1 (P08183 whole entry): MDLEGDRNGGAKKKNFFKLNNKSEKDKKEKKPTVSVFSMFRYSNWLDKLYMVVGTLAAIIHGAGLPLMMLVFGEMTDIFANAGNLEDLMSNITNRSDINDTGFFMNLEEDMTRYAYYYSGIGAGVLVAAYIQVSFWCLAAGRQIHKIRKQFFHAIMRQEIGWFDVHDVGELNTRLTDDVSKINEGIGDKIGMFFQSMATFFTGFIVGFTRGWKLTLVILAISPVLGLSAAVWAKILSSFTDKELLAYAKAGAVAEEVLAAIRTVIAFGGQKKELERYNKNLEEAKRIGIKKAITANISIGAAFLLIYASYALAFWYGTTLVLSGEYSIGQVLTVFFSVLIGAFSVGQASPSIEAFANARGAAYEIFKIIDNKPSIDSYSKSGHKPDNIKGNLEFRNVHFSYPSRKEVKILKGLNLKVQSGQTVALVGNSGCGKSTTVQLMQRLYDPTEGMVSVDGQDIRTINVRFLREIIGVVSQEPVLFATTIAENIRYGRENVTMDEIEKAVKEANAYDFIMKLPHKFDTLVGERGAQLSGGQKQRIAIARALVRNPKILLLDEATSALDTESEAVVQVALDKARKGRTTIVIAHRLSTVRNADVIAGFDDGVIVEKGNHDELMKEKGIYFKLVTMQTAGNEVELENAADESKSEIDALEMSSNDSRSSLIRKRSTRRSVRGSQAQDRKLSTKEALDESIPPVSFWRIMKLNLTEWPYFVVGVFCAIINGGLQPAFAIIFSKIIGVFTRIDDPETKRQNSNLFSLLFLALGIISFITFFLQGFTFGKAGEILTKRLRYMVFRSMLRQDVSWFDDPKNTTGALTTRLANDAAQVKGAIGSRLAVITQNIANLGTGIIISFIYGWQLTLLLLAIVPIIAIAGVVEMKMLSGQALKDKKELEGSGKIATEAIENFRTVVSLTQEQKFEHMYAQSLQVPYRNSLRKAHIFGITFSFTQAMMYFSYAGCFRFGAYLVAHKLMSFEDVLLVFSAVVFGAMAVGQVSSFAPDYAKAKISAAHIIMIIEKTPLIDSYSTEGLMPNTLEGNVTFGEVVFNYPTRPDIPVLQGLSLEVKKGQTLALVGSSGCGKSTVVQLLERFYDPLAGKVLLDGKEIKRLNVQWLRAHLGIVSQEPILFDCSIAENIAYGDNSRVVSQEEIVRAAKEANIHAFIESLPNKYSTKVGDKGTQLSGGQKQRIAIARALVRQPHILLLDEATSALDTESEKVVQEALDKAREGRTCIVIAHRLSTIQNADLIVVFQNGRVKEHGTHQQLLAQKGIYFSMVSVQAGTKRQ
In short: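 Medulloblastoma DAOY cells were treated with compounds at 10 μM for 2 h. Cells (10^6/mL) were stained with 5 μg/mL Hoechst 33342 in αMEM with 2% FBS for 90 min at 37 °C, then with 2 μg/mL propidium iodide at 4 °C for 10 min. Side-population cells were gated on PI-negative events on a Hoechst red vs blue plot under UV excitation, acquiring at least 30 000 live events.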

[3] = Cytotoxicity against human peripheral blood lymphocytes assessed as cell growth inhibition after 72 hrs by MTT assay; format: functional; settings: Lymphocyte
In short: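 Resting, non-PHA-stimulated lymphocytes from healthy-donor buffy coats were isolated by density-gradient centrifugation and incubated overnight in RPMI-1640 with 10% FBS. Nonadherent cells were then seeded at 5 × 10^5 cells/mL with a range of compound concentrations for 72 h. Viability was read by MTT at 560 nm. GI50 was taken as 50% proliferation inhibition from log concentration plots.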

[4] = Cytotoxicity against human peripheral blood lymphocytes assessed as cell growth inhibition after 72 hrs in presence of PHA by MTT assay; format: functional; settings: Lymphocyte
In short: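 Lymphocytes from healthy-donor buffy coats were isolated by density-gradient centrifugation and incubated overnight in RPMI-1640 with 10% FBS. Nonadherent cells were reseeded at 5 × 10^5 cells/mL in medium with 2.5 μg/mL PHA so they would proliferate, then exposed to a range of compound concentrations for 72 h. Viability was read by MTT at 560 nm. GI50 was taken as 50% proliferation inhibition.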

[5] = organism: Homo sapiens; assay: Stimulation of P-gp ATPase activity (unknown origin) assessed as increase in ATP consumption at 10 uM relative to control; settings: filed as activator
In short: (§1)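 Luminescent P-gp-Glo assay on recombinant human P-gp in a membrane fraction (25 μg), with sodium orthovanadate (100 μM) as ATPase inhibitor. Reactions were started with 10 mM MgATP and stopped after 40 min with luciferase detection reagent; luminescence was read 60 min later. ATP consumption appears as lost luminescence. Activity is given as fold change versus untreated control, mean of three independent experiments.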

[6] = organism: Homo sapiens; assay: Stimulation of P-gp ATPase activity (unknown origin) assessed as increase in ATP consumption at 1 uM relative to control; settings: filed as activator
In short: as §1

| inhibition (INH) [2] | fold change (FC) [5] | fold change (FC) [6] | SMILES | Activity [1] | GI50 [3] | GI50 [4] |
| --- | --- | --- | --- | --- | --- | --- |
| Active | 4 |  | CC(C)(O)CC[C@@H](OC(=O)c1ccccc1)[C@](C)(O)[C@H]1CC[C@@]2(O)C3=CC(=O)[C@@H]4C[C@@H](OC(=O)c5ccccc5)[C@@H](OC(=O)c5ccccc5)C[C@]4(C)[C@H]3CC[C@]12C | Active | > 100 µM | 19.9 µM |
| Active |  | 6 | CC(C)(O)CC[C@H]1OC2(CCCCC2)O[C@]1(C)[C@H]1CC[C@@]2(O)C3=CC(=O)[C@@H]4C[C@H]5OC6(CCCCC6)O[C@H]5C[C@]4(C)[C@H]3CC[C@]12C | Active | 61.7 µM | 42.8 µM |
|  | 4 |  | COc1ccc(CCN(C)CCCC(C#N)(c2ccc(OC)c(OC)c2)C(C)C)cc1OC (stereo unspecified) |  |  |  |

Reference: ChEMBL document CHEMBL4665753, “Ecdysteroid Derivatives that Reverse P-Glycoprotein-Mediated Drug Resistance” (J Nat Prod, 2020)
